Measured values reported in ChEMBL document CHEMBL2021780, “Antineoplastic agents. 548. Synthesis of iodo- and diiodocombstatin phosphate prodrugs” (J Nat Prod, 2012).
Converted amounts (≈) assume the structure as drawn. The source made the active and inactive calls. The rule behind the calls is not given here.

Columns and labels:
[1] = system: HUVEC; experiment: Antiangiogenic activity in HUVEC assessed as reduction of cord length at 0.01 ug/ml after 24 hrs by matrigel assay relative to control; format: functional, Homo sapiens; design: scale not given: the % may be the effect or the level left
Outline: (§1)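 Commercial HUVECs grown in EGM-2 were seeded at 2 × 10⁵ cells/mL onto Matrigel, which had been polymerized 15 min at rt and then 30 min at 37 °C, per NCI DTP protocol. Compound was added and cells were incubated 24 h, then imaged by inverted microscopy. Cord length and junction number were scored against untreated control on a scale from − (none) to +++ (same as control), with ++ = 50% of control.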

[2] = system: P388; experiment: Growth inhibition of mouse P388 cells after 48 hrs by Z1 Beckman/Coulter particle counter analysis; format: functional; conditions: P388, 48 h, read-out: ED50 (the source's name)
Outline: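 Mouse P388 leukemia cells were incubated 24 h in 10% horse serum/Fisher medium, then exposed 48 h to serial compound dilutions. ED50 was calculated from cell counts on a Coulter Z1 particle counter.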

[3] = system: MCF7; experiment: Growth inhibition of human MCF7 cells after 48 hrs by sulforhodamine B assay; format: functional; conditions: MCF7, 48 h
Outline: (§2)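 NCI sulforhodamine B assay. Cells were seeded in 5% FBS/RPMI-1640 and incubated 24 h. Serial compound dilutions were then added for 48 h. Cells were fixed with trichloroacetic acid, stained with SRB and read by microplate reader. GI50 is the concentration giving 50% reduction in net protein increase, calculated from optical density data.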

[4] = system: HUVEC; experiment: Antiangiogenic activity in HUVEC assessed as cell growth at 0.001 ug/ml after 24 hrs by sulforhodamine B assay relative to control; format: functional, Homo sapiens; conditions: for growth at 0.001 µg/mL: Homo sapiens, HUVEC, 24 h, read-out: Activity
[5] = Inhibition of purified tubulin assembly after 20 mins
Outline: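 Purified tubulin at 10 μM in 0.8 M monosodium glutamate (pH 6.6), 0.4 mM GTP and 4% (v/v) DMSO, with varying compound concentrations. Extent of assembly was measured after 20 min at 30 °C.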

[6] = system: HUVEC; experiment: Antiangiogenic activity in HUVEC assessed as cell growth at 1 ug/ml after 24 hrs by sulforhodamine B assay relative to control; format: functional; conditions: Homo sapiens, read-out: Activity
[7] = system: Neisseria gonorrhoeae; experiment: Antibacterial activity against Neisseria gonorrhoeae ATCC 49226 by broth microdilution method; format: functional
Outline: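 Broth microdilution followed NCCLS standard methods. Compounds were reconstituted in sterile DMSO and diluted in the appropriate medium immediately before testing. MIC was taken as the lowest concentration giving no visible growth (optically clear). Assays were repeated on separate days.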

[8] = system: HUVEC; experiment: Antiangiogenic activity in HUVEC assessed as reduction of number of junctions at 0.01 ug/ml after 24 hrs by matrigel assay relative to control; format: functional, Homo sapiens; design: scale not given: the % may be the effect or the level left; outline: as §1
[9] = system: KM-20L2; experiment: Growth inhibition of human KM20L2 cells after 48 hrs by sulforhodamine B assay; format: functional; conditions: KM-20L2, 48 h; outline: as §2
[10] = system: DU-145; experiment: Growth inhibition of human DU145 cells after 48 hrs by sulforhodamine B assay; format: functional; conditions: DU-145, 48 h; outline: as §2
[11] = Solubility of the compound in water; format: physicochemical; conditions: buffer
Outline: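 Solubility expressed as amount dissolving in 1 mL H₂O at 25 °C.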

[12] = system: NCI-H460; experiment: Growth inhibition of human NCI-H460 cells after 48 hrs by sulforhodamine B assay; format: functional; conditions: NCI-H460, 48 h; outline: as §2
[13] = system: HUVEC; experiment: Antiangiogenic activity in HUVEC assessed as cell growth at 0.1 ug/ml after 24 hrs by sulforhodamine B assay relative to control; format: functional, Homo sapiens
[14] = system: HUVEC; experiment: Antiangiogenic activity in HUVEC assessed as cell growth at 0.01 ug/ml after 24 hrs by sulforhodamine B assay relative to control; format: functional, Homo sapiens
[15] = system: BXPC-3; experiment: Growth inhibition of human BxPC3 cells after 48 hrs by sulforhodamine B assay; format: functional; conditions: BXPC-3, 48 h; outline: as §2
[16] = system: HUVEC; experiment: Antiangiogenic activity in HUVEC assessed as cell growth inhibition after 48 hrs by sulforhodamine B assay; format: functional, cell-based; conditions: Homo sapiens
Outline: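 HUVECs were grown in EGM-2 medium and tested with the standard SRB growth assay following NCI Developmental Therapeutics Program Matrigel antiangiogenesis protocols. IC50 (concentration causing 50% inhibition) was calculated from plotted data.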

[17] = system: HUVEC; experiment: Antiangiogenic activity in HUVEC assessed as reduction of cord length at 0.001 ug/ml after 24 hrs by matrigel assay relative to control; format: functional, Homo sapiens; design: scale not given: the % may be the effect or the level left; outline: as §1
[18] = system: SW-1736; experiment: Growth inhibition of human SW1736 cells after 48 hrs by sulforhodamine B assay; format: functional; conditions: SW-1736, 48 h
[19] = Growth inhibition of human KAT4 cells after 48 hrs by sulforhodamine B assay; format: functional; conditions: KAT-4, 48 h
[20] = system: HUVEC; experiment: Antiangiogenic activity in HUVEC assessed as cell growth at 0.0001 ug/ml after 24 hrs by sulforhodamine B assay relative to control; format: functional, Homo sapiens
[21] = system: HUVEC; experiment: Antiangiogenic activity in HUVEC assessed as cell growth at 0.00001 ug/ml after 24 hrs by sulforhodamine B assay relative to control; format: functional; conditions: Homo sapiens, read-out: Activity
[22] = system: HUVEC; experiment: Antiangiogenic activity in HUVEC assessed as reduction of number of junctions at 0.001 ug/ml after 24 hrs by matrigel assay relative to control; format: functional, Homo sapiens; design: scale not given: the % may be the effect or the level left; outline: as §1
[23] = system: SF-268; experiment: Growth inhibition of human SF268 cells after 48 hrs by sulforhodamine B assay; format: functional; conditions: SF-268, 48 h; outline: as §2
[24] = system: HUVEC; experiment: Antiangiogenic activity in HUVEC assessed as reduction of number of junctions at 0.1 ug/ml after 24 hrs by matrigel assay relative to control; format: functional, cell-based; conditions: Homo sapiens; outline: as §1
[25] = system: HUVEC; experiment: Antiangiogenic activity in HUVEC assessed as reduction of cord length at 0.1 ug/ml after 24 hrs by matrigel assay relative to control; format: functional, cell-based; conditions: Homo sapiens; outline: as §1
[26] = system: HUVEC; experiment: Antiangiogenic activity in HUVEC assessed as reduction of number of junctions at 1 ug/ml after 24 hrs by matrigel assay relative to control; format: functional, cell-based; conditions: Homo sapiens; outline: as §1
[27] = system: HUVEC; experiment: Antiangiogenic activity in HUVEC assessed as reduction of cord length at 1 ug/ml after 24 hrs by matrigel assay relative to control; format: functional, cell-based; conditions: Homo sapiens; outline: as §1
[28] = Displacement of [3H]colchicine from tubulin at 1 uM after 10 mins
Outline: (§3)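 [³H]colchicine binding: 1.0 μM tubulin with 5.0 μM [³H]colchicine and compound, incubated 10 min at 37 °C. The tubulin–colchicine complex was separated from unbound label by retention on DEAE-cellulose filters. Result is inhibition of radiolabel binding.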

[29] = system: HUVEC; experiment: Antiangiogenic activity in HUVEC assessed as reduction of number of junctions at 0.0001 ug/ml after 24 hrs by matrigel assay relative to control; format: functional; conditions: Homo sapiens
Outline: (§4)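 Matrigel was polymerised in wells (15 min rt, then 30 min 37 °C). HUVECs (2 × 10⁵ cells/mL) were added with compound and incubated 24 h, then imaged by inverted microscope. Cord length and junction number were scored semi-quantitatively versus untreated control (− none to +++ same as control).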

[30] = system: Micrococcus luteus; experiment: Antibacterial activity against Micrococcus luteus Presque Isle 456 by broth microdilution method; format: functional
Outline: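 Broth microdilution per NCCLS bacterial (M7-A5) and yeast standards. Compounds were reconstituted in sterile DMSO and diluted in the appropriate medium just before testing. MIC is the lowest concentration giving complete inhibition of visible growth (optically clear). Assays were repeated on separate days.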

[31] = system: HUVEC; experiment: Antiangiogenic activity in HUVEC assessed as reduction of cord length at 0.0001 ug/ml after 24 hrs by matrigel assay relative to control; format: functional; conditions: Homo sapiens; outline: as §4
[32] = Displacement of [3H]colchicine from tubulin at 10 uM after 10 mins; outline: as §3
[33] = Homo sapiens, HUVEC, 24 h, read-out: Activity

COc1ccc(/C=C\c2cc(I)c(OC)c(I)c2)cc1OP(=O)([O-])[O-].[Na+].[Na+]
Activity [1]: 75% | EC50 [2]: 0.03 µg/mL | GI50 [3]: 0.066 µg/mL | Activity [4]: >100% | IC50 [5]: > 40000 nM | growth at 1 µg/mL [6]: -7% | MIC [7]: 32 µg/mL | Activity [8]: 75% | GI50 [9]: > 1 µg/mL | GI50 [10]: 0.242 µg/mL | solubility [11]: 2000 µg/mL | GI50 [12]: 0.327 µg/mL | Activity [13]: -2% | Activity [14]: >100% | GI50 [15]: > 1 µg/mL | IC50 [16]: 0.051 µg/mL

COc1ccc(/C=C\c2cc(I)c(OC)c(OC)c2)cc1OP(=O)([O-])[O-].[K+].[K+]
EC50 [2]: 0.0021 µg/mL | Activity [17]: 50% | GI50 [3]: 0.0064 µg/mL | growth at 0.001 µg/mL [4]: 10% | GI50 [18]: > 10 µg/mL | GI50 [19]: 0.37 µg/mL | Activity [20]: 77% | GI50 [9]: 0.41 µg/mL | growth at 10 pg/mL [21]: 95% | GI50 [10]: 0.0038 µg/mL | Activity [22]: 75% | solubility [11]: 14000 µg/mL | GI50 [12]: 0.0043 µg/mL | Activity [14]: 1% | GI50 [23]: 0.0057 µg/mL | GI50 [15]: 0.381 µg/mL | IC50 [16]: 0.00025 µg/mL

COc1ccc(/C=C\c2cc(I)c(OC)c(I)c2)cc1OP(=O)(O)O
Activity [24]: Active | Activity ([17]; Homo sapiens): inactive | Activity [25]: Active | Activity [26]: Active | Activity ([22]; Homo sapiens): inactive | Activity [27]: Active

COc1ccc(/C=C\c2cc(I)c(OC)c(I)c2)cc1O
Activity ([1]; Homo sapiens): Active | inhibition [28]: 95% | EC50 [2]: 0.0028 µg/mL (≈ 5.51 nM) | Activity ([17]; Homo sapiens): Active | Activity [29]: inactive | GI50 [3]: 0.0027 µg/mL (≈ 5.31 nM) | growth at 0.001 µg/mL [4]: 8% | IC50 [5]: 1500 nM | GI50 [18]: 1.2 µg/mL (≈ 2360 nM) | GI50 [19]: 0.039 µg/mL (≈ 76.8 nM) | growth at 0.0001 µg/mL [20, 33]: 84% | Activity ([8]; Homo sapiens): Active | MIC [30]: 4 µg/mL (≈ 7870 nM) | Activity [31]: inactive | GI50 [9]: 0.15 µg/mL (≈ 295 nM) | growth at 10 pg/mL [21]: 87% | GI50 [10]: 0.0021 µg/mL (≈ 4.13 nM) | Activity ([22]; Homo sapiens): Active | inhibition [32]: 100% | GI50 [12]: 0.0034 µg/mL (≈ 6.69 nM) | growth at 0.01 µg/mL [14, 33]: 4% | GI50 [23]: 0.0036 µg/mL (≈ 7.09 nM) | GI50 [15]: 0.038 µg/mL (≈ 74.8 nM) | IC50 [16]: 0.00028 µg/mL (≈ 0.551 nM)
